In the library only some 3.1% were active in any assay of this set; here they are far more common.
CSC inhib: blocks cancer stem cells. cancer stem cell-like cells viability, luminescence. inhibition, % at 7.5 µM. 300,000 compounds, 1.1% hits. AID 2717; in the data active = inhibition above about 75%; inconclusive = no clear call, values can overlap the other calls; tested in HMLE shEcad cells
Beta apoptosis: beta cell apoptosis inhibition | 300,000 compounds, 0.8% hits | protection from apoptosis, % (no concentration beside the values) | INS-1E cytokine-induced death, ATP luminescence, 48 h; percent of positive-control rescue, neutral wells zero;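 active = Every replicate reaches about 75%, or at least half do and their mean reaches it too, limit read from the data; inconclusive = At least half of replicates reach the limit but their mean does not; inactive = Under half of replicates reach the limit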;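 also: 0% = cytokine-treated negative control wells and 100% = positive control rescue; higher means more ATP so stronger rescue from cytokine killing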
HIF act: HIF pathway transcriptional activation; 300,000 compounds, 0.32% hits; activation, % at 7.5 µM (by protocol); U2OS HRE-luciferase reporter, luminescence; normalized: DMSO 0%, desferrioxamine 100%;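 active = mean activation of at least 10% of the iron chelator positive control signal, with at least half of replicates also reaching 10%; inconclusive = mean and replicate majority disagree about reaching 10%; inactive = mean and most replicates under 10%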
PolyA inh: yeast polyadenylation inhibition. S. cerevisiae SKY197-pL101 polyadenylation reporter, beta-gal luminescence; efflux-impaired pdr1/pdr3 knockout yeast; score 100 = 6 SD above DMSO. activity score, % at 12 µM. 300,000 compounds, 0.02% hits;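 active = lowest replicate activity score at least 50, where 100 means six control SD above control mean; inconclusive = lowest score under 50 but half or more replicates reach 50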;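 also: yeast exposed to compound for 9 h at 30 °C; higher score means more reporter readthrough which indicates perturbed polyadenylation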
T cruzi inh: blocks replication of Trypanosoma cruzi; T. cruzi beta-gal in NIH3T3, luminescence, 90 h; inhibition, % (no concentration beside the values); 300,000 compounds, 1.4% hits; AID 1885;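 active = mean inhibition across valid replicates above about 55%, limit read from the data; inconclusive = mean below that limit but half or more replicates reach it; inactive = mean below it, under half of replicates reach it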;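 also: signal also drops with host cell toxicity which is not excluded here; 0% = plate median of DMSO wells and 100% = zero luminescence signal; higher percent means less beta-gal luminescence so fewer parasites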
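Assay system: NIH/3T3 fibroblasts plus reporter T. cruzi. Amount: NIH/3T3 cells, 5,000 per well. Buffer or medium: DMEM, 2% fetal bovine serum. Doses: compound pinned at 50 nL/well, DMSO. Schedule: ≥90 h infection period, 3 h prior cell attachment. Signal: luminescent β-galactosidase signal after 60 min lysis. Read-out: parasite load inhibition, %.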
Calb FLC: C. albicans growth modulation with fluconazole | 300,000 compounds, 0.57% hits | AID 1979 | growth inhibition, % (no concentration beside the values) | C. albicans CaCi-2 (fluconazole-resistant clinical isolate) + fluconazole, Alamar Blue growth, 48 h;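 active = growth inhibition above about 58% in most replicates, limit read from the data, passing the limit was not always enough; inconclusive = exactly half the replicates above a set limit; inactive = most replicates below a set limit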;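 also: all wells also contain fluconazole at 8 µg/ml as a sub-toxic cotreatment; 0% = median of DMSO wells and 100% = median of geldanamycin control wells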
* hit, by the source's call; ? = inconclusive; . = not tested or not shown.

SMILES	CSC inhib	Beta apoptosis	HIF act	PolyA inh	T cruzi inh	Calb FLC
O=C(Cn1ncc(Cl)c(Cl)c1=O)N1CCN(S(=O)(=O)c2ccc3ccccc3c2)CC1	102*	14	-3	.	51	.
O=C(NCCCNC(=O)c1ccc(-c2cccc(Cl)c2)o1)c1cnccn1	.	1	0	-8	1	-3
COc1cc(CN2CCCC(C(=O)Nc3cccc(-n4cccn4)c3)C2)ccc1F (stereo unspecified)	2	0	0	-3	61*	-4
CC(=O)NC(c1ccco1)c1cc(Cl)c2ccccc2c1O (stereo unspecified)	12	-5	.	.	.	.
CCOc1cc(NC(=O)C(C)C)c(OCC)cc1NC(=O)Nc1ccccc1	-3	-4	0	0	7	8
C/C(=N\NC(=S)Nc1c(C)cccc1C)c1cc2ccccc2o1	13	10	0	8	46	7
COc1cc(/C=C/C(=O)c2ccc3c(c2)OCCO3)cc(Br)c1OCC(=O)N(C)C	.	-13	25*	3	8	2
CC(=O)Nc1ccc(NC2=C/C(=N/S(=O)(=O)c3cccs3)c3ccccc3C2=O)cc1	-11	101*	-2	18	56*	?
C=CCn1c(O)c(C2=c3ccccc3=NC2=O)sc1=Nc1ccc(O)cc1	95*	0	0	-18	48	16
CN(C)c1ccc(N=Cc2cccn2C)cc1	.	7	-1	-53	44	85*
Cc1ccc(N(C(=O)CNC(=O)c2ccco2)C(C(=O)NC2CCCCC2)c2ccncc2)c(C)c1 (stereo unspecified)	.	-4	0	-19	-1	14
O=C(Nc1nnc(-c2cccs2)s1)c1cccc(F)c1	3	1	.	.	.	-1
CCCn1c(SCC(=O)N(C)CC(=O)Nc2ccc(C)cc2)n[nH]c1=O	.	-1	.	.	.	.
CN(C)c1ccc(NC(=S)NC23CC4CC(CC(C4)C2)C3)cc1	.	111*	3	11	27	-29
N#Cc1ccc(CSC2=NCCN2)cc1	-12	1	0	-17	21	3
Oc1c(C(Nc2nc3ccccc3s2)c2ccco2)ccc2cccnc12 (stereo unspecified)	120*	103*	31*	0	?	?
O=C(CCCOc1cccc(Br)c1)NC1CCC(O)CC1 (stereo unspecified)	1	5	-1	-19	-6	-20
CN(CC(=O)Nc1ccc(F)c(F)c1F)c1cnccn1	-3	0	-1	12	64*	30
CN(C)c1ccc(NS(=O)(=O)c2cc(Cl)ccc2Cl)cc1	24	0	2	-15	12	2
COc1ccccc1S(=O)(=O)Nc1cc(C)nn1-c1ccc(C)cc1	29	-3	0	-1	-1	23
Cc1cc2cc(CNC(=O)c3cc4ccccc4o3)ccc2n1C	-2	4	0	.	65*	-19
CCCN1CCc2c(sc3nc(SCC)n(-c4ccc(OC)cc4)c(=O)c23)C1	.	.	2	1	43	-6
COc1ccccc1C(=O)NC(=S)Nc1ccc(N2CCCC2)cc1	-1	27	3	-10	56*	-1
CC1CCC(NC(=O)COC(=O)c2ccco2)CC1 (stereo unspecified)	.	-1	.	.	.	.
C=CCC[C@H](Cc1ccc(F)cc1)C(=O)OC[C@@H](Cc1c[nH]c2ccccc12)NC(=O)[C@@H](CC=C)CC(=O)N(CCO)Cc1ccccc1	79*	9	.	.	.	.
SMILES	CSC inhib	Beta apoptosis	HIF act	PolyA inh	T cruzi inh	Calb FLC
COC(=O)Nc1nc2ccc(-c3n[nH]c(=O)c4ccccc34)cc2[nH]1	104*	-4	2	10	-29	-2
COc1ccc([C@H]2/C=C\CN(C(=O)C3CC3)[C@@H](C)C(=O)N2Cc2ccc(F)cc2)cc1	-8	-4	0	-3	-4	1
Cc1ccc2sc(N(CCCN(C)C)C(=O)c3ccc(S(=O)(=O)N(C)C4CCCCC4)cc3)nc2c1C	89*	.	1	-8	59*	-11
CC(C)(C)c1ccccc1OCCCCCn1ccnc1	15	21	-1	-19	61*	40
COc1ccc(N=N/C(=C\O)C(=O)c2cccs2)cc1	88*	.	3	-38	1	33
Nc1ccc(Br)c2c1C(=O)c1ccccc1C2=O	18	.	0	-31	7	-24
Cc1ccc(S(=O)(=O)N2[C@@H](c3ccc(C(C)(C)C)cc3)C(C(=O)O)=CC[C@H]2c2cccc(Cl)c2)cc1	138*	-3	.	.	.	.
COc1cc(/C=C2\SC(=Nc3ccccc3)N(CCc3c[nH]c4ccccc34)C2=O)ccc1OC(C)C(=O)O (stereo unspecified)	41	-16	-1	-6	-4	32
Cc1ccc(S(=O)(=O)Nc2ccc(N3CCN(C)CC3)nc2)cc1	20	-7	0	3	58*	-6
Cc1cccc(OCCn2c(NC(=O)c3ccco3)nc3ccccc32)c1	24	50	1	-25	60*	-2
CCOc1ccc(NS(=O)(=O)c2cc(NC(=O)c3ccc(C)cc3)ccc2Cl)cc1	60	28	0	7	13	0
Cc1ccc(S(=O)(=O)N(C)C)cc1NC(=S)NC12CC3CC(CC(C3)C1)C2	.	.	0	7	21	24
O=C(c1ccco1)N(CCCN1CCOCC1)c1nc(-c2ccc(F)cc2)cs1	1	7	1	-2	69*	-17
COc1ccc(-c2oc3ccccc3c2C#Cc2cncn2C)cc1	103*	5	.	.	.	.
CC(C)CC(NC(=O)c1ccccc1NC(=O)c1ccccc1)C(=O)O (stereo unspecified)	-2	-1	369*	-12	-7	-8
CCOC(=O)N=Nc1c(O)n(CC(=O)OC)c2ccccc12	0	-1	0	-11	-9	-11
COc1ccccc1/C=C/C(=O)NCCc1ccccn1	10	0	4	0	-11	-6
C/C(=N/Nc1ccnc2cc(Cl)ccc12)c1ccc(O)cc1	34	0	1	8	32	1
Cn1c(CNC(=O)CCNC(=O)c2cccc(Cl)c2)cc(=O)n(C)c1=O	-2	-5	0	-10	-1	.
CN(C)Cc1c(C(C)(C)O)[nH]c2ccc(C(F)(F)F)cc12	-8	-6	.	.	.	.

Screening data: PubChem, Broad Institute
